Results as given in PubChem BioAssay AID720717 (ICCB-Longwood Screening Facility, Harvard Medical School, 2013).
Out of some 51,000 compounds screened, about 150 (0.29%) were called active. The sample holds actives, similar compounds and a random draw of the others, so the mix is not that of the screen. Unmarked numbers belong to inactive results.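 How the source made its calls: active means both repeat wells score below -2 in polarization z-score versus plate sample wells, excluding overly bright wells; inactive means the rest.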

system: LANA (ORF73) N-terminal peptide binding to nucleosomes, Human herpesvirus 8; experiment: LANA N-terminal peptide–nucleosome interaction blockers – biochemical, fluorescence polarization, FITC-LANA1-23, chicken nucleosomes, primary screen (AID 720717); conditions: FITC-LANA1-23 / chicken nucleosome fluorescence polarization; hits give low values
Method in brief: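 System – purified chicken nucleosomes with FITC-labelled LANA N-terminal peptide (1-23) · Amount – 240 nM purified chicken nucleosomes (480 nM peptide binding sites), final · Also added – 50 nM FITC-LANA1-23 probe · Medium – TEN-BT buffer, pH 7.5 · Incubation – compound with peptide–nucleosome mix 10–45 min at room temperature · Detection – fluorescence polarization, ex 480 nm, em 535 nm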

Row | SMILES | z-score
1 | Nc1nc(SC23CC4CC(CC(C4)C2)C3)ns1 | -1.08
2 | CC(Sc1nnc(COc2ccccc2)n1-c1ccccc1)C(=O)O (configuration not stated) | 0.582
3 | Cc1sc2nc(C)n(NC(N)=O)c(=O)c2c1C | 0.328
4 | CCn1c(N2CCN(C(=O)Nc3ccc(Cl)c(C(F)(F)F)c3)CC2)nc2ccccc21 | -1.36
5 | O=C(c1cnc2sc(N3CCCCC3)nn2c1=O)N1CCCC1 | -0.108
6 | Cc1ccc(S(=O)(=O)Nc2cccc(C(=O)N3CCCCC3)c2)cc1 | 1.2
7 | CCc1cccc2c(C=C(C#N)C#N)cn(CC(=O)NC3CCCC3)c12 | 0.0985
8 | CC(=O)N1CCC(N(c2ccc3c(c2)OCO3)S(=O)(=O)c2ccccc2)CC1 | 0.764
9 | CN(Cc1ccccc1)c1ncnc2c1nc1n2CCCCC1 | -0.37
10 | CCOC(=O)c1nn(-c2ccccc2)c(C(=O)OCC)c1N(C(=O)CC)C(=O)CC | -0.275
11 | Cc1ccc2c(n1)sc1c(=O)n(-c3ccccc3)nnc12 | 0.192
12 | COc1ccc(N(C)S(=O)(=O)c2ccc3c(c2)CC(C)N3C(=O)C2CC2)c(OC)c1 (configuration not stated) | -0.361
13 | O=C(O)/C=C\C(=O)NCc1ccc2c(c1)OCO2 | 0.273
14 | Cc1ccc(Cn2cc(C(=O)Nc3cccnc3)ccc2=O)cc1 | -0.673
15 | O=C(CSc1nnc(Cc2cc(=O)[nH]c(=O)[nH]2)n1-c1ccccc1)NCc1ccco1 | 0.726
16 | CS(=O)(=O)C1=NSC2=NC(=O)/C(=C\c3ccco3)C(=N)N21 | -0.748
17 | Cc1cc(C)nc(-n2nc(C)c3c2N(C)C(=O)CC3c2ccccc2Cl)n1 (configuration not stated) | 0.097
18 | Cc1cc2c(cc1S(=O)(=O)CCC(=O)N1CCCC1)OCC(=O)N2 | -1.11
19 | Cc1cccc2cnn(CC(=O)N3CCc4ccccc4C3)c12 | 0.198
20 | COc1ccc(C(=O)Nc2ccccc2C(=O)NCc2ccco2)cc1 | 0.333
21 | CCOC(=O)c1ccc2c(c1)sc1nc(-c3cccc(OC)c3)cn12 | -1.21
22 | N/C(=N\OC(=O)CC1CCCCC1)c1ccccc1 | -0.568
23 | O=C(Nc1ccc(-c2cn3cccnc3n2)cc1)C1CCCC1 | 0.642
24 | CN(C)/C=C/c1nc(C(F)(F)F)c(C#N)s1 | 5.21
25 | O=C(Nc1ccc2nc(CN3CCCCC3)[nH]c2c1)c1cccs1 | -0.0365
26 | CC1CCC(NC(=O)CCCn2ncn3c(cc4occc43)c2=O)CC1 (configuration not stated) | 0.64

Row | SMILES | z-score
27 | CCc1ccc(C(c2c(C)[nH][nH]c2=O)C(C#N)C#N)cc1 (configuration not stated) | 0.261
28 | COc1ccc(Cn2ccc3nc4ccn(Cc5ccc(OC)cc5)c(=O)c4cc3c2=O)cc1 | 0.327
29 | CCN(CC)S(=O)(=O)c1ccc2c(c1)CC(C)N2C(=O)C1CC1 (configuration not stated) | 1.02
30 | O=C(O)c1ccc(Sc2ccccc2C(=O)O)c(C(=O)O)c1 | 0.129
31 | CCNC(=S)N1CCN(CCN=CC2=C(O)CC(C)(C)CC2=O)CC1 | 0.296
32 | O=C1c2ccccc2C(=O)N1CNc1ccc(I)cc1 | -0.239
33 | O=C(CNc1ccc(C(=O)O)cc1)NCc1ccc2c(c1)OCO2 | 0.298
34 | O=c1[nH]cc(S(=O)(=O)N2CCc3ccccc32)c(=O)[nH]1 | -0.177
35 | COc1ccc(CNC(=O)C(NS(=O)(=O)c2cccc3nsnc23)C(C)C)cc1 (configuration not stated) | -1.48
36 | CC(C)(Oc1ccc(Cl)cc1)C(=O)Nc1ccc2oc(-c3cccnc3)nc2c1 | 0.188
37 | O=C(OCc1ccccc1Cl)c1cc(=O)[nH]c2ccccc12 | -1.04
38 | Cc1ccc(C2=Nc3ccccc3N(CC(=O)Nc3ccc4c(c3)OCO4)C(=O)C2)cc1 | -1.02
39 | N#CCn1cc(C(=O)C(F)(F)F)c2ccccc21 | 0.359
40 | O=S1(=O)CCC(S(=O)(=O)NC2CCCC2)C1 (configuration not stated) | -1.02
41 | CCCc1cc(SCC(=O)O)n2c(nc3ccccc32)c1C#N | -0.397
42 | Cc1ccc(-n2nc(C)c(C(=O)O)n2)cc1 | -0.785
43 | CN(C)c1ccc(C(=S)N2CCN(c3cccc(Cl)c3)CC2)cc1 | 0.446
44 | COc1cccc(NS(=O)(=O)c2ccc3[nH]cc(C(=O)N4CCCCC4C)c(=O)c3c2)c1 (configuration not stated) | 0.613
45 | C/C(=N/NC(=O)Cc1cc(=O)[nH][nH]1)c1ccc(Cl)cc1 | -0.559
46 | CC(C)NC(=S)N/N=C/c1ccn[nH]1 | 0.944
47 | CC(Oc1ccccc1)c1ccnc2ncnn12 (configuration not stated) | 1.01
48 | CCCNC(=O)c1cc2c(Cl)ccc3c2n1CCO3 | -0.473
49 | Cc1ccc(C(=O)CSc2nnc3[nH]c(=O)c(C)nn23)cc1 | -1.31
50 | NCc1cc(C2CC2)n[nH]1 | -0.734
51 | CN(C)CCC(O)c1cc(Cl)sc1Cl (configuration not stated) | 0.472
52 | N#CC1=C(SCC(N)=O)NC2=C(C(=O)CCC2)C1c1ccco1 (configuration not stated) | 0.283

Row | SMILES | z-score
53 | COC(=O)CSc1nc(-c2ccccc2)cc(C)c1C#N | -0.143
54 | COc1ccc(C(c2nnnn2C(C)(C)C)N2CCN(c3ccccc3)CC2)cc1 (configuration not stated) | -0.537
55 | COc1ccc(CCN2C(=O)CSC2c2ccc3cccc(O)c3n2)cc1OC (configuration not stated) | 1.12
56 | O=C(COc1ccccc1)n1c(=O)oc2ccccc21 | -1.36
57 | CCOc1ccc(/C=N/NC(=O)Cc2cc(=O)[nH][nH]2)cc1 | -1.01
58 | Cc1[nH][nH]c(=O)c1C(c1cccc(Cl)c1)C(C#N)C#N (configuration not stated) | -0.349
59 | Cc1nnc(NC2CC2)c2c1nnn2Cc1ccc(F)cc1 | 0.653
60 | Cc1cc(NCc2cccnc2)no1 | -0.669
61 | CCNc1nc(N2CCOCC2)c2ccccc2n1 | 1.02
62 | Cc1nc(CC(=O)Nc2cccc(Cl)c2)cs1 | -0.419
63 | COc1ccc(C2=NS(=O)(=O)N(C)C(C(=O)NCC(C)C)=C2)cc1OC | -0.724
64 | Nc1nonc1-n1nnc(C(=O)N=Nc2c(O)[nH]c3ccc(Br)cc23)c1-c1ccccc1 | 0.712
65 | Cc1ccc(C(CC(=O)O)c2ccccc2)c(O)c1 (configuration not stated) | 0.53
66 | Cc1cc(N2CCOCC2)nc2ccc(NC(=O)CCC(=O)NC3CCCCC3)cc12 | 0.0965
67 | N#Cc1c(F)cccc1NC(=O)CN1CCCCC1 | -0.136
68 | COc1cc(Br)cc(/C=N/O)c1O | -0.372
69 | O=S(=O)(c1cnc[nH]1)N1CCN(Cc2ccccc2)CC1 | -0.596
70 | COc1ccc(NC(=O)c2cn(-c3ccccc3)nc2SC)cc1 | -0.623
71 | O=C(O)CN1CC(=O)Nc2ccccc21 | 0.771
72 | COc1cc(-c2nc3ccccn3c2NC2CCCC2)ccc1O | -0.532
73 | O=C1CCC(=O)N1C(c1ccccc1)c1ccccc1 | -0.605
74 | O=C(O)c1cccc2c1C(=O)N(C1CCCC1)C2 | 0.735
75 | Cc1ccc(-c2nc3ccccc3[nH]2)cc1NC(=O)C(C)C | -0.762
76 | O=C(NCc1ccncc1)C1CCN(C(=O)c2cccc(Cl)c2)CC1 | 0.832
77 | CCCn1c(SCC(=O)N2CCCc3ccccc32)nnc1C(C)C | -2.58
78 | CN1C(C)(C)CC(NC(=O)Nc2ccc(F)cc2)CC1(C)C | 0.033

Row | SMILES | z-score
79 | CCOC(=O)C1=NNC2C(=O)N(c3cc(Cl)ccc3OC)C(=O)C12 (configuration not stated) | -0.513
80 | CCn1cc(S(=O)(=O)Nc2cc(C)on2)cn1 | -2.19 (active)
81 | O=C(CN1Cc2ccccc2C1=O)N1CC=C(c2ccccc2)CC1 | -0.481
82 | Nc1no[n+]([O-])c1C(=O)NCCO | 0.91
83 | O=C(Nc1ccc(Cl)cc1)c1ncoc1-c1cccs1 | 0.41
84 | O=C(Cn1c(=O)oc2ccccc21)NC1CCN(Cc2ccccc2)CC1 | -0.221
85 | CC1=CC(C)C2(COC(CN3CCCCC3)OC2)C(C)C1 (configuration not stated) | -0.0595
86 | CC(C)(C)C(=O)N(Cc1ccccc1)c1ccccn1 | 0.774
87 | O=C1OC(c2ccco2)=N/C1=C1/C=C(c2cccs2)Oc2ccccc21 | -0.0915
88 | CCOC(=O)NCc1cc(C(=O)O)ccc1O | 0.19
89 | O=C1NN=C(Cc2ccccc2)C1CCO (configuration not stated) | -1.42
90 | S=C(Cc1ccccc1)N1CCCCC1 | 0.211
91 | Cc1ccc(NC(=O)CSC2=NC(=O)CC(=O)N2)cc1 | -0.876
92 | Cc1ccccc1-c1n[nH]n2c1nc(=O)c1cc(Cl)ccc12 | 0.639
93 | Cc1cc(-c2ccc(S(=O)(=O)NC3CCCc4ccccc43)s2)n[nH]1 (configuration not stated) | 0.15
94 | CN(C(=O)CSc1nc(N)cc(=O)[nH]1)c1ccccc1 | -0.19
95 | Cc1cccc(C)c1N1CCN(S(=O)(=O)N2CCCCC2)CC1 | -1.66
96 | N/C(=N\O)c1cnn2c(C(F)(F)F)cc(C(F)(F)F)nc12 | -0.264
97 | O=C(NCc1ccccn1)c1ccc2c(c1)CCN2S(=O)(=O)c1ccc(Cl)cc1 | -0.107
98 | Cc1ccc(C(=O)NC(C(=O)O)c2ccccc2)cc1 (configuration not stated) | 0.558
99 | CCN(Cc1ccccc1)C(=O)C1CCN(Cc2cc(Br)c(O)c(OC)c2)CC1 | -0.834
100 | Clc1ccc(C2N=C(c3cnccn3)NN2)cc1 (configuration not stated) | -2.98 (active)
101 | Cc1ccsc1/C=N/c1sc2c(c1C#N)CCCC2 | -0.764
102 | CCc1ccc(NS(=O)(=O)c2cnn(CC)c2)cc1 | -1.21
